The IC50 is the concentration that gives 50% inhibition. In general, MIC refers to the lowest concentration that inhibits growth of the organism. As usually defined, the IC90 is the concentration needed for an effect of 90%. For orientation: MBC means the smallest concentration meeting the test's criterion for killing.

The source of these data is ChEMBL document CHEMBL1155128, “Kinetic studies and bioactivity of potential manzamine prodrugs” (J Nat Prod, 2008).

The test system of data set [1] is Candida albicans. Briefly: Antimicrobial activity against Candida albicans ATCC 90028. Format: functional, organism-based.
In data set [2] the test system is Plasmodium berghei. Briefly: Antimalarial activity as reduced parasitaemia at day 7 in Plasmodium berghei NK65 infected mice (Mus musculus) at 30 mg/kg peroral dose […] post infection. Format: functional. Set-up: scale not given: the % may be the effect or the level left. The settings on record: route oral. The essentials:
(§1)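 Peters 4-day suppressive test. Male Swiss Webster mice (18-20 g), 5 per group, infected ip with 2 X10^7 P. berghei NK-65 parasitized red cells. Compounds in 0.1N HCl given orally about 2 h post-infection, once daily on days 0-2; vehicle and β-arteether control groups. Parasitemia followed on Giemsa-stained tail blood smears up to day 28.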

Data set [3] concerns Leishmania donovani. The data set is described as follows: Antileishmanial activity against Leishmania donovani promastigotes after 72 hrs by almar blue assay. Format: functional, organism-based.
In data set [4] the test system is Cryptococcus neoformans. Briefly: Antimicrobial activity against Cryptococcus neoformans ATCC 90113. Format: functional, organism-based.
Data set [5] has as its system Plasmodium berghei. The data set is described as follows: Antimalarial activity as reduced parasitaemia at day 14 in Plasmodium berghei NK65 infected mice (Mus musculus) at 30 mg/kg peroral dose once daily for 3 days post infection. The conditions noted are these: route oral. Further details: scale not given: the % may be the effect or the level left.
The subject of data set [6] is Mycobacterium intracellulare. Briefly: Antimicrobial activity against Mycobacterium intracellular ATCC 23068. Format: functional, organism-based. The method in brief:
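M. intracellulare ATCC 23068 tested by a modified Franzblau method. […] Fluorescence read at 544ex/590em before and after incubation.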

The subject of data set [7] is Plasmodium berghei. Briefly: Antimalarial activity as reduced parasitaemia at day 10 in Plasmodium berghei NK65 infected mice (Mus musculus) at 30 mg/kg peroral dose […] post infection. Format: functional. Further details: scale not given: the % may be the effect or the level left. The settings on record: route oral. The essentials: as §1
Data set [8] concerns Plasmodium falciparum. The data set is described as follows: Antimalarial activity against chloroquine-resistant Plasmodium falciparum W2 by LDH activity. Format: functional, organism-based. The essentials: (§2)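 Red cells infected with P. falciparum D6 or W2 (2% parasitemia, 2% hematocrit, RPMI 1640 with 10% human serum and 60 µg/mL amikacin) added to serially diluted samples. Gassed with 90% N2/5% O2/5% CO2 and held 37 °C for 72 h. Parasite LDH read with Malstat plus NBT/PES at 650 nm. IC50 from dose-response curves; artemisinin and chloroquine controls.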

The test system of data set [9] is Plasmodium berghei. Briefly: Antimalarial activity as reduced parasitaemia at day 14 in Plasmodium berghei NK65 infected mice (Mus musculus) at 10 mg/kg peroral dose […]. Format: functional. Further details: scale not given: the % may be the effect or the level left. The conditions noted are these: route oral. The method in brief: as §1
In data set [10] the test system is Staphylococcus aureus. Briefly: Antimicrobial activity against methicillin-resistant Staphylococcus aureus ATCC 43300. Format: functional, organism-based.
The subject of data set [11] is Plasmodium falciparum. The data set is described as follows: Antimalarial activity against chloroquine-sensitive Plasmodium falciparum D6 as LDH activity. Format: functional, organism-based. The essentials:
as §2

The nature of data set [12]: Cytotoxicity against african green monkey Vero cells after 48 hrs by neutral red assay. The conditions noted are these: chlorocebus sabaeus. Format: cell-based. The method in brief:
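Vero monkey kidney cells seeded at 25,000 cells/well and grown 24 h, then given samples at several concentrations for 48 h. Viable cells were counted by neutral red. IC50 was taken from dose-response curves, with doxorubicin as positive control.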

Data set [13] has as its system Plasmodium berghei. Briefly: Antimalarial activity as reduced parasitaemia day 7 in Plasmodium berghei NK65 infected mice (Mus musculus) at 10 mg/kg peroral dose […] […]. Format: functional. Further details: scale not given: the % may be the effect or the level left. The settings on record: route oral. The method in brief: as §1
In data set [14] the test system is Plasmodium berghei. The data set is described as follows: Antimalarial activity as reduced parasitaemia on day 10 in Plasmodium berghei NK65 infected mice (Mus musculus) at 10 mg/kg peroral dose […] post infection. Further details: scale not given: the % may be the effect or the level left. The conditions noted are these: route oral. Format: functional. The method in brief:
as §1

Data set [15] has as its target Glycogen synthase kinase-3 alpha (Homo sapiens, UniProt P49840). Briefly: Inhibition of GSK3alpha.
In data set [16] the target is Glycogen synthase kinase-3 beta (Homo sapiens, UniProt P49841). Briefly: Inhibition of GSK3-beta.
Glycogen synthase kinase-3 beta, sequence (P49841 whole entry): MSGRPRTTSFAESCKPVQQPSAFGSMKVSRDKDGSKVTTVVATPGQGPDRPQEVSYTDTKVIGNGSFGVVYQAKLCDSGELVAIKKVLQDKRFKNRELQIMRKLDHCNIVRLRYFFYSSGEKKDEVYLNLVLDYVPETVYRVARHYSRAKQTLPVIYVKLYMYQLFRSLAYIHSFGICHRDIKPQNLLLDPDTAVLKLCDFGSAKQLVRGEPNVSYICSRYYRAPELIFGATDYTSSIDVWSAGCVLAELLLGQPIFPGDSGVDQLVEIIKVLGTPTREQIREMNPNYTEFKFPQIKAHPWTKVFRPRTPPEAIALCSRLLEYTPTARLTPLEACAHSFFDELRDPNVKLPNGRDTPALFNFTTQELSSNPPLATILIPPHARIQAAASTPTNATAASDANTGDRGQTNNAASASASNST
The test system of data set [17] is Vero. The data set is described as follows: Cytotoxicity against african green monkey Vero cells at 4.76 ug/ml after 48 hrs by neutral red assay. Format: functional, cell-based. The settings on record: Chlorocebus sabaeus.

Each structure is given as a SMILES string. Values after ≈ are worked out from the molar mass of the structure shown. Active and inactive are the calls of the source.

Glycogen synthase kinase-3 alpha, sequence (P49840 whole entry): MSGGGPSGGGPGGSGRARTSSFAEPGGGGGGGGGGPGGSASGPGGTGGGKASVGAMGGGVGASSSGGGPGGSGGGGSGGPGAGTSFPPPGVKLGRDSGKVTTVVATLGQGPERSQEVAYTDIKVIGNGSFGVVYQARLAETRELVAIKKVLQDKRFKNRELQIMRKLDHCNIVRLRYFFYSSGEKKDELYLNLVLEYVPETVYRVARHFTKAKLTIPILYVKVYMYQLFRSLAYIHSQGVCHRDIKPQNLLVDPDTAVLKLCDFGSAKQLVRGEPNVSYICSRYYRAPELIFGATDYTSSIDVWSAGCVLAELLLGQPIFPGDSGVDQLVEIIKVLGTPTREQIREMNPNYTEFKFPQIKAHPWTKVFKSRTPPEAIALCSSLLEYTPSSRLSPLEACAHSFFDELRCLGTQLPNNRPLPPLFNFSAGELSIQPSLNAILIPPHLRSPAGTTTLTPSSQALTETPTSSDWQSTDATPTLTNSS

As for `CC(=O)Oc1cccc2c1[nH]c1c(C3=C[C@@]4(O)CC/C=C\CCCCN5CC[C@@H]3[C@]3(C[C@@H]6/C=C\CCCCN6[C@H]34)C5)nccc12` [8-ACETOXYMANZAMINE A], the IC50 in data set [1] is 1.5 µg/mL (≈ 2.47 µM); in data set [3] it was 3.4 µg/mL (≈ 5.6 µM); in data set [4], 1.5 µg/mL (≈ 2.47 µM); in [6], 0.1 µg/mL (≈ 0.165 µM); in data set [8], 0.03 µg/mL (≈ 0.0494 µM); in data set [10], 0.5 µg/mL (≈ 0.824 µM). For the same molecule, the IC50 in data set [11] is 0.0096 µg/mL (≈ 0.0158 µM). The MFC in [1] was determined as 5 µg/mL (≈ 8.24 µM); in data set [4], 5 µg/mL (≈ 8.24 µM); in [10], 20 µg/mL (≈ 33 µM). For the same molecule, the results for the MIC in data set [1], in [4] and in data set [6] were 2.5 µg/mL (≈ 4.12 µM), 2.5 µg/mL (≈ 4.12 µM) and 0.16 µg/mL (≈ 0.264 µM), respectively. Further, the Activity in [2] is on record as 93%; in data set [5], 48%; in [7] it was 84%; in data set [9] it was 8%; in [13], 61%; in data set [14], 51%. Further, the IC90 in data set [3] stood at 7 µg/mL (≈ 11.5 µM). In addition, the MBC in data set [6] was above 20 µg/mL. The CC50 at 48 h in [12] (read-out: TC50) was 370 µg/mL (≈ 610 µM).
In the case of `O[C@]12C=C(c3nccc4c3[nH]c3ccccc34)[C@@H]3CCN(CCCC/C=C\CC1)C[C@@]31C[C@@H]3/C=C\CCCCN3[C@H]12` [MANZAMINE A], the figures for the IC50 in data set [15], in data set [8] and in data set [16] were 25 µM, 0.005 µg/mL (≈ 0.00911 µM) and 10 µM, respectively. Further, in data set [3], the IC90 amounted to 1.8 µg/mL (≈ 3.28 µM). The MIC came out at 10 µg/mL (≈ 18.2 µM) in [4] and 0.63 µg/mL (≈ 1.15 µM) in data set [6]. Also, the Activity in [9] was 90%; in data set [13] it was 100%; in [14], 100%. The CC50 at 48 h in data set [12] (read-out: TC50) amounted to 680 µg/mL (≈ 1240 µM).
In the case of `C[C@@H]1CC[C@H]2[C@@H](C)C(=O)O[C@@H]3O[C@@]4(C)CC[C@@H]1[C@]32OO4` [ARTEMISININ], the IC50 in [8] is 0.0044 µg/mL (≈ 0.0156 µM); in data set [11], 0.0043 µg/mL (≈ 0.0152 µM).
In [6], `O=C(O)c1cn(C2CC2)c2cc(N3CCNCC3)c(F)cc2c1=O` [CIPROFLOXACIN] came in with an MBC above 20 µg/mL and an MIC of 0.5 µg/mL (≈ 1.51 µM). In data set [10], the MFC was determined as 1 µg/mL (≈ 3.02 µM) and 0.25 µg/mL (≈ 0.754 µM) was the least that counted as inhibitory (MIC).
As to `Oc1cccc2c1[nH]c1c(C3=C[C@@]4(O)CC/C=C\CCCCN5CC[C@@H]3[C@]3(C[C@@H]6/C=C\CCCCN6[C@H]34)C5)nccc12`, the values for the IC50 in data set [1], in [6] and in [10] were 10 µg/mL (≈ 17.7 µM), 0.25 µg/mL (≈ 0.443 µM) and 6.5 µg/mL (≈ 11.5 µM), respectively. Besides, the MIC in data set [1] was determined as 5 µg/mL (≈ 8.85 µM); in data set [6] it was 0.31 µg/mL (≈ 0.549 µM). Besides, the Activity in [2] is recorded as 100%; in data set [5], 67%; in [7] it was 83%; in data set [9], 32%; in [13] it was 57%; in data set [14] it was 35%. Moreover, the IC90 in data set [3] was found to be 11 µg/mL (≈ 19.5 µM). Further, the CC50 at 48 h in [12] was determined as 1.1 µg/mL (≈ 1.95 µM).
In data set [3], `N=C(N)c1ccc(OCCCCCOc2ccc(C(=N)N)cc2)cc1` [PENTAMIDINE] registered an IC50 of 0.9 µg/mL (≈ 2.64 µM) and an IC90 of 1.8 µg/mL (≈ 5.29 µM).
In data set [1], `C[C@@H]1[C@H](O)[C@@H](C)/C=C/C=C/C=C/C=C/C=C/C=C/C=C/[C@H](O[C@@H]2O[C@H](C)[C@@H](O)[C@H](N)[C@@H]2O)C[C@@H]2O[C@](O)(C[C@@H](O)C[C@@H](O)[C@H](O)CC[C@@H](O)C[C@@H](O)CC(=O)O[C@H]1C)C[C@H](O)[C@H]2C(=O)O` [AMPHOTERICIN B] showed an IC50 of 0.1 µg/mL (≈ 0.108 µM) and an MIC of 0.63 µg/mL (≈ 0.682 µM). In data set [3], this molecule registered an IC50 of 0.4 µg/mL (≈ 0.433 µM) and a concentration for an effect of 90% (IC90) of 0.36 µg/mL (≈ 0.39 µM). In addition, in data set [4], the IC50 came to 1 µg/mL (≈ 1.08 µM), the MFC was 2.5 µg/mL (≈ 2.71 µM) and it took 2.5 µg/mL (≈ 2.71 µM) to inhibit growth (MIC).
As to `COc1cccc2c1[nH]c1c(C3=C[C@@]4(O)CC/C=C\CCCCN5CC[C@@H]3[C@]3(C[C@@H]6/C=C\CCCCN6[C@H]34)C5)nccc12` [8-METHOXYMANZAMINE A], the IC50 was 3 µg/mL (≈ 5.18 µM) in [1]; 5 µg/mL (≈ 8.64 µM) in [3]; 2 µg/mL (≈ 3.46 µM) in [4]; 0.15 µg/mL (≈ 0.259 µM) in [6]; 0.047 µg/mL (≈ 0.0812 µM) in [8]; 0.55 µg/mL (≈ 0.95 µM) in data set [10]. It took 0.037 µg/mL (≈ 0.0639 µM) to reach half-maximal inhibition in data set [11] (IC50). Moreover, the MFC in [1] and in data set [10] was above 20 µg/mL throughout. Further, the MIC in [1] was 10 µg/mL (≈ 17.3 µM); in data set [6], 0.63 µg/mL (≈ 1.09 µM); in [10], above 20 µg/mL. The same molecule registered an IC90 in data set [3] of 24 µg/mL (≈ 41.5 µM). In addition, the MBC in data set [6] turned out to be 20 µg/mL (≈ 34.6 µM). Also, in data set [12] (read-out: TC50), the CC50 at 48 h stood at 980 µg/mL (≈ 1690 µM).
Consider `CC(=O)Oc1cccc2c1[nH]c1c(C3=C[C@@]4(OC(C)=O)CC/C=C\CCCCN5CC[C@@H]3[C@]3(C[C@@H]6/C=C\CCCCN6[C@H]34)C5)nccc12` [8,12-DIACETOXYMANZAMINE A], for which the IC50 is above 20 µg/mL in data set [1]; 16 µg/mL (≈ 24.7 µM) in [3]; above 20 µg/mL in data set [4]; 4.5 µg/mL (≈ 6.94 µM) in data set [6]; 1.2 µg/mL (≈ 1.85 µM) in data set [8]; 2 µg/mL (≈ 3.08 µM) in data set [10]. Moreover, the IC50 in [11] amounted to 1.3 µg/mL (≈ 2 µM). The molecule also showed an IC90 in data set [3] of 35 µg/mL (≈ 53.9 µM). Also, the figures for the MIC in data set [4] and in [10] were 10 µg/mL (≈ 15.4 µM) and 5 µg/mL (≈ 7.71 µM), respectively. Also, in [17], the result was inactive.
